Data as given in ChEMBL document CHEMBL1137665, “Antistaphylococcal activity of CG400549, a new experimental FabI inhibitor, compared with that of other agents” (2007).
Values after ≈ are worked out from the molar mass of the structure shown.

Key:
Format in all cases: functional
Staphylococcus aureus [1] = test: Antimicrobial activity against methicillin-susceptible Staphylococcus aureus 543 after single-step resistance selection by agar dilution CLSI method
Summary of the method: (§1)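 Single-step selection on drug-containing agar across 10 strains (2 MSSA, 8 MRSA, including VRSA and VISA). Colonies arising on confluent background growth were retested by CLSI agar dilution MIC. Resistance was defined as an MIC more than 4× the parent MIC.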

Staphylococcus aureus [2] = test: Antimicrobial activity against panton-valentine leukocidin-positive community-acquired methicillin-resistant Staphylococcus aureus 490 after 17 passages with CG400549 measured after 10 antibiotic-free subculture by multi-step resistance selection technique
Summary of the method: (§2)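 Multistep-selected mutants (daily passage at subinhibitory drug levels) then subcultured 10 times daily on antibiotic-free medium; MIC redetermined afterwards and compared with the MIC recorded at the end of selection; clone identity to parent checked by pulsed-field gel electrophoresis.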

Staphylococcus aureus [3] = test: Antimicrobial activity against vancomycin-intermediate Staphylococcus aureus 504 after 14 passages by multi-step resistance selection technique
Summary of the method: (§3)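 Multistep selection: 10 S. aureus strains (8 MRSA incl. two VRSA, two VISA; 2 MSSA) serially passaged daily at subinhibitory concentrations of each antimicrobial; MICs of mutants retested and compared with parent; clone identity versus parent confirmed by pulsed-field gel electrophoresis at study end.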

Staphylococcus aureus [4] = test: Antimicrobial activity against methicillin-susceptible Staphylococcus aureus 540 after 14 passages with CG400549 measured after 10 antibiotic-free subculture by multi-step resistance selection technique
Summary of the method: (§4)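 Mutants from multistep daily serial passage in subinhibitory drug were then subcultured daily 10 times on antibiotic-free medium. MIC was redetermined after these subcultures to assess stability. Clone identity was checked by pulsed-field gel electrophoresis.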

Staphylococcus aureus [5] = test: Antimicrobial activity against panton-valentine leukocidin-positive community-acquired methicillin-resistant Staphylococcus aureus 490 after 14 passages with daptomycin measured after 10 antibiotic-free subculture by multi-step resistance selection technique; summary of the method: as §2
Staphylococcus aureus [6] = test: Antimicrobial activity against vancomycin-intermediate Staphylococcus aureus 555 Hershey after 14 passages by multi-step resistance selection technique; summary of the method: as §3
Staphylococcus aureus [7] = test: Antimicrobial activity against methicillin-susceptible Staphylococcus aureus 540 after single-step resistance selection by agar dilution CLSI method; summary of the method: as §1
Staphylococcus aureus [8] = test: Antimicrobial activity against panton-valentine leukocidin-negative community-acquired methicillin-resistant Staphylococcus aureus 481 after 14 passages with daptomycin measured after 10 antibiotic-free subculture by multi-step resistance selection technique; summary of the method: as §4
Staphylococcus aureus [9] = test: Antimicrobial activity against vancomycin-resistant Staphylococcus aureus 509 Michigan by agar dilution CLSI method
Summary of the method: (§5)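 Agar dilution MIC per CLSI methodology; calcium supplemented for daptomycin testing; vancomycin plates read after a full 24-h incubation.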

Staphylococcus aureus [10] = test: Antimicrobial activity against vancomycin-resistant Staphylococcus aureus 509 Michigan after 14 passages by multi-step resistance selection technique; summary of the method: as §3
Staphylococcus aureus [11] = test: Antimicrobial activity against methicillin-resistant Staphylococcus aureus 481 after single-step resistance selection by agar dilution CLSI method; summary of the method: as §1
Staphylococcus aureus [12] = test: Antimicrobial activity against methicillin-susceptible Staphylococcus aureus 540 after 14 passages by multi-step resistance selection technique
Summary of the method: (§6)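 Multistep selection by daily serial passage of each strain in subinhibitory drug concentrations for the stated number of passages. Mutant MIC was then determined. Identity of mutants and parents was confirmed by pulsed-field gel electrophoresis.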

Staphylococcus aureus [13] = test: Antimicrobial activity against methicillin-resistant Staphylococcus aureus 547 after 21 passages with daptomycin measured after 10 antibiotic-free subculture by multi-step resistance selection technique; summary of the method: as §4
Staphylococcus aureus [14] = test: Antimicrobial activity against vancomycin-intermediate Staphylococcus aureus 555 Hershey after 14 passages with CG400549 measured after 10 antibiotic-free subculture by multi-step resistance selection technique; summary of the method: as §2
Staphylococcus aureus [15] = test: Antimicrobial activity against methicillin-resistant Staphylococcus aureus 547 by agar dilution CLSI method
Summary of the method: (§7)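 CLSI agar dilution MIC against S. aureus clinical isolates. Calcium was added to the medium for daptomycin testing. Vancomycin plates were read after a full 24-h incubation.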

Staphylococcus aureus [16] = test: Antimicrobial activity against methicillin-resistant Staphylococcus aureus 525 after 20 passages with daptomycin measured after 10 antibiotic-free subculture by multi-step resistance selection technique; summary of the method: as §4
Staphylococcus aureus [17] = test: Antimicrobial activity against methicillin-resistant Staphylococcus aureus 547 after 14 passages by multi-step resistance selection technique; summary of the method: as §6
Staphylococcus aureus [18] = test: Antimicrobial activity against methicillin-resistant Staphylococcus aureus 547 after single-step resistance selection by agar dilution CLSI method; summary of the method: as §1
Staphylococcus aureus [19] = test: Antimicrobial activity against methicillin-susceptible Staphylococcus aureus 540 after 16 passages with quinupristin-dalfopristin measured after 10 antibiotic-free subculture by multi-step resistance selection technique; summary of the method: as §4
Staphylococcus aureus [20] = test: Antimicrobial activity against methicillin-susceptible Staphylococcus aureus 543 after 14 passages with CG400549 measured after 10 antibiotic-free subculture by multi-step resistance selection technique; summary of the method: as §4
Staphylococcus aureus [21] = test: Antimicrobial activity against vancomycin-resistant Staphylococcus aureus 509 Michigan after 20 passages with daptomycin measured after 10 antibiotic-free subculture by multi-step resistance selection technique; summary of the method: as §2
Staphylococcus aureus [22] = test: Antimicrobial activity against methicillin-susceptible Staphylococcus aureus 543 after 15 passages with Linezolid measured after 10 antibiotic-free subculture by multi-step resistance selection technique; summary of the method: as §4
Staphylococcus aureus [23] = test: Antimicrobial activity against vancomycin-intermediate Staphylococcus aureus 504 after 16 passages with quinupristin-dalfopristin measured after 10 times antibiotic-free subculture by multi-step resistance selection technique; summary of the method: as §2
Staphylococcus aureus [24] = test: Antimicrobial activity against vancomycin-resistant Staphylococcus aureus 510 Hershey after 14 passages with quinupristin-dalfopristin measured after 10 antibiotic-free subculture by multi-step resistance selection technique; summary of the method: as §2
Staphylococcus aureus [25] = test: Antimicrobial activity against vancomycin-resistant Staphylococcus aureus 510 Hershey by agar dilution CLSI method; summary of the method: as §5
Staphylococcus aureus [26] = test: Antimicrobial activity against methicillin-susceptible Staphylococcus aureus 540 by agar dilution CLSI method; summary of the method: as §7
Staphylococcus aureus [27] = test: Antimicrobial activity against methicillin-resistant Staphylococcus aureus 525 after 14 passages by multi-step resistance selection technique; summary of the method: as §6
Staphylococcus aureus [28] = test: Antimicrobial activity against methicillin-susceptible Staphylococcus aureus 543 after 17 passages with daptomycin measured after 10 antibiotic-free subculture by multi-step resistance selection technique; summary of the method: as §4
Staphylococcus aureus [29] = test: Antimicrobial activity against vancomycin-intermediate Staphylococcus aureus 555 Hershey after 50 passages by multi-step resistance selection technique; summary of the method: as §3
Staphylococcus aureus [30] = test: Antimicrobial activity against vancomycin-intermediate Staphylococcus aureus 504 after 50 passages by multi-step resistance selection technique
Summary of the method: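 Multistep selection: S. aureus strains (MSSA and MRSA, including VISA and VRSA) were passaged serially once daily in subinhibitory concentrations of each antimicrobial. Mutant and parent identities were confirmed by pulsed-field gel electrophoresis at the end of the study. Mutant MIC stability was checked after 10 daily subcultures on antibiotic-free media.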

Staphylococcus aureus [31] = test: Antimicrobial activity against vancomycin-resistant Staphylococcus aureus 510 Hershey after 18 passages by multi-step resistance selection technique; summary of the method: as §3
Staphylococcus aureus [32] = test: Antimicrobial activity against panton-valentine leukocidin-positive community-acquired methicillin-resistant Staphylococcus aureus 490 after 14 passages by multi-step resistance selection technique; summary of the method: as §3
Staphylococcus aureus [33] = test: Antimicrobial activity against vancomycin-resistant Staphylococcus aureus 509 Michigan after 20 passages by multi-step resistance selection technique; summary of the method: as §3
Staphylococcus aureus [34] = test: Antimicrobial activity against methicillin-resistant Staphylococcus aureus 525 after 20 passages by multi-step resistance selection technique; summary of the method: as §6
Staphylococcus aureus [35] = test: Antimicrobial activity against methicillin-susceptible Staphylococcus aureus 540 after 24 passages by multi-step resistance selection technique; summary of the method: as §6
Staphylococcus aureus [36] = test: Antimicrobial activity against methicillin-resistant Staphylococcus aureus 547 after 21 passages by multi-step resistance selection technique; summary of the method: as §6

| Structure (SMILES) | MIC (Staphylococcus aureus [1]) [µg/mL] | MIC (Staphylococcus aureus [2]) [µg/mL] | MIC (Staphylococcus aureus [4]) [µg/mL] | MIC (Staphylococcus aureus [5]) [µg/mL] | MIC (Staphylococcus aureus [7]) [µg/mL] | MIC (Staphylococcus aureus [8]) [µg/mL] | MIC (Staphylococcus aureus [9]) [µg/mL] | MIC (Staphylococcus aureus [11]) [µg/mL] | MIC (Staphylococcus aureus [13]) [µg/mL] | MIC (Staphylococcus aureus [14]) [µg/mL] | MIC (Staphylococcus aureus [15]) [µg/mL] | MIC (Staphylococcus aureus [16]) [µg/mL] | MIC (Staphylococcus aureus [18]) [µg/mL] | MIC (Staphylococcus aureus [19]) [µg/mL] | MIC (Staphylococcus aureus [20]) [µg/mL] | MIC (Staphylococcus aureus [21]) [µg/mL] | MIC (Staphylococcus aureus [22]) [µg/mL] | MIC (Staphylococcus aureus [23]) [µg/mL] | MIC (Staphylococcus aureus [24]) [µg/mL] | MIC (Staphylococcus aureus [25]) [µg/mL] | other results |
| --- | --- | --- | --- | --- | --- | --- | --- | --- | --- | --- | --- | --- | --- | --- | --- | --- | --- | --- | --- | --- | --- |
| Cc1c(N)cccc1Cn1ccc(OCCc2cccs2)cc1=O [CG-400549] | 0.125 (≈ 0.367 µM) | 8 (≈ 23.5 µM) | 4 (≈ 11.7 µM) | 0.25 (≈ 0.734 µM) | 0.125 (≈ 0.367 µM) | 0.25 (≈ 0.734 µM) | 1 (≈ 2.94 µM) | 0.125 (≈ 0.367 µM) | 0.125 (≈ 0.367 µM) | 2 (≈ 5.87 µM) | 0.125 (≈ 0.367 µM) | 0.125 (≈ 0.367 µM) | 0.125 (≈ 0.367 µM) | 0.125 (≈ 0.367 µM) | 8 (≈ 23.5 µM) | 1 (≈ 2.94 µM) | 0.125 (≈ 0.367 µM) | 0.5 (≈ 1.47 µM) | 0.25 (≈ 0.734 µM) | 0.25 (≈ 0.734 µM) | MIC (Staphylococcus aureus [3]): 2 µg/mL (≈ 5.87 µM); MIC (Staphylococcus aureus [6]): 2 µg/mL (≈ 5.87 µM); MIC (Staphylococcus aureus [10]): > 64 µg/mL; MIC (Staphylococcus aureus [12]): 16 µg/mL (≈ 47 µM); MIC (Staphylococcus aureus [17]): 32 µg/mL (≈ 94 µM); MIC (Staphylococcus aureus [26]): 0.125 µg/mL (≈ 0.367 µM); MIC (Staphylococcus aureus [27]): 4 µg/mL (≈ 11.7 µM); MIC (Staphylococcus aureus [28]): 0.125 µg/mL (≈ 0.367 µM) |
| CCCCCCCCCC(=O)N[C@@H](Cc1c[nH]c2ccccc12)C(=O)N[C@H](CC(N)=O)C(=O)N[C@@H](CC(=O)O)C(=O)N[C@@H]1C(=O)NCC(=O)N[C@@H](CCCN)C(=O)N[C@@H](CC(=O)O)C(=O)N[C@H](C)C(=O)N[C@@H](CC(=O)O)C(=O)NCC(=O)N[C@H](CO)C(=O)N[C@@H]([C@H](C)CC(=O)O)C(=O)N[C@@H](CC(=O)c2ccccc2N)C(=O)O[C@@H]1C | 0.5 (≈ 0.309 µM) | 1 (≈ 0.617 µM) | 1 (≈ 0.617 µM) | 4 (≈ 2.47 µM) | 0.5 (≈ 0.309 µM) | 8 (≈ 4.94 µM) | 1 (≈ 0.617 µM) | 0.5 (≈ 0.309 µM) | 4 (≈ 2.47 µM) | 8 (≈ 4.94 µM) | 1 (≈ 0.617 µM) | 2 (≈ 1.23 µM) | 0.5 (≈ 0.309 µM) | 2 (≈ 1.23 µM) | 1 (≈ 0.617 µM) | 4 (≈ 2.47 µM) | 2 (≈ 1.23 µM) | 2 (≈ 1.23 µM) | 0.5 (≈ 0.309 µM) | 1 (≈ 0.617 µM) | MIC (Staphylococcus aureus [29]): 32 µg/mL (≈ 19.7 µM); MIC (Staphylococcus aureus [30]): 16 µg/mL (≈ 9.87 µM); MIC (Staphylococcus aureus [31]): 8 µg/mL (≈ 4.94 µM); MIC (Staphylococcus aureus [32]): 8 µg/mL (≈ 4.94 µM); MIC (Staphylococcus aureus [33]): 8 µg/mL (≈ 4.94 µM); MIC (Staphylococcus aureus [34]): 8 µg/mL (≈ 4.94 µM); MIC (Staphylococcus aureus [35]): 8 µg/mL (≈ 4.94 µM); MIC (Staphylococcus aureus [26]): 1 µg/mL (≈ 0.617 µM); MIC (Staphylococcus aureus [28]): 4 µg/mL (≈ 2.47 µM); MIC (Staphylococcus aureus [36]): 8 µg/mL (≈ 4.94 µM) |
